Results on 17 compounds are retold here after ChEMBL document CHEMBL1126191, “New antiinflammatory agents. 2. 5-Phenyl-3H-imidazo[4,5-c][1,8]naphthyridin-4(5H)-ones: a new class of nonsteroidal antiinflammatory agents with potent activity like glucocorticoids” (J Med Chem, 1992).

The test system of data set [1] is Rattus norvegicus. In words: Antiinflammatory effect (oral administration), on zymosan-induced rat paw edema at 25 mg/kg. The class given is functional. In outline: (§1)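 Oral dosing in 5% arabic gum suspension to male Wistar rats (~150 g, n=5) 1 h before subplantar injection of 1% zymosan in saline into the hind paw. Paw volume was read by plethysmograph before dosing and 4 h after zymosan.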

The subject of another data set is Mus musculus. Briefly: Acute lethal toxicity (peroral administration), determined by observing the mortality for 7 days after the administration in mouse. The class given is organism-based. To be noted: in vivo, po, 168 h. In outline: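 Male dd mice of 20-25 g, three per group, given compound by mouth once. Mortality followed for 7 days, and the minimum lethal dose (MLD) was recorded in mg/kg po.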

In data set [2] the test system is Rattus norvegicus. Briefly: Antiinflammatory effect (oral administration) on rat paw edema model (reversed passive Arthus reaction-induced paw edema) at 10 mg/kg. The class given is functional. In outline:
(§2)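 Reversed passive Arthus: male Wistar rats (~150 g, n=5) were dosed orally with compound in 5% arabic gum. Paw volume was measured by plethysmograph before dosing and 2 h after antigen. % inhibition was calculated vs controls, and ED50 came from log-dose linear regression.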

Data set [3] concerns Rattus norvegicus. In words: Antiinflammatory effect in rat paw edema model following 50 mg/kg p.o. administration. The class given is functional. To be noted: route oral.
For data set [4], the system named is Rattus norvegicus. Briefly: Antiinflammatory effect (oral administration), on rat reversed passive Arthus reaction-induced paw edema at 5 mg/kg. It counts as functional. In outline:
as §2

Data set [5] deals with Rattus norvegicus. Briefly: Dose of the compound (oral administration) showing antiinflammatory effect on rat paw edema model (carrageenan-induced paw edema, CPE). The class given is functional. (In general: The carrageenan paw model is a standard test of acute inflammation.)
Data set [6] deals with Rattus norvegicus. Briefly: Antiinflammatory effect of the compound(oral administration) on rat paw edema model(carrageenan-induced paw edema) at 50 mg/kg. The class given is functional.
Data set [7] deals with Rattus norvegicus. In words: Dose of the compound (oral administration) showing antiinflammatory effect on rat paw edema model (reversed passive Arthus reaction-induced paw edema, RPAR). It counts as functional. In outline: as §2
Data set [8] concerns Rattus norvegicus. In words: Oral dose required for antiinflammatory effect on zymosan induced rat paw edema. The class given is functional. In outline: as §1

For `O=c1c2c(ncn2CCc2ccccc2)c2cccnc2n1-c1ccccc1`, the inhibition in vivo (as a rule, the change of the read-out against control, counted positive when it falls) at 25 mg/kg in the data set on Rattus norvegicus [1] stood at 25.7%. In addition, in the data set on Mus musculus, the MLD is more than 300 mg/kg. Also, in the data set on Rattus norvegicus [2], the inhibition in vivo at 10 mg/kg was determined as 5.6%. For the same compound, in the data set with Rattus norvegicus [3], the inhibition in vivo at 50 mg/kg is 2.2%.

`O=c1c2c(ncn2Cc2ccccc2Cl)c2cccnc2n1-c1ccccc1`: the inhibition in vivo at 25 mg/kg with Rattus norvegicus [1] is 27.3%. Also, the inhibition in vivo at 50 mg/kg in the data set with Rattus norvegicus [3] stood at 14.9%. Moreover, the inhibition in vivo at 5 mg/kg in the data set on Rattus norvegicus [4] came out at 20.8%.

As for `CCN(CC)CCCn1cnc2c3cccnc3n(-c3ccccc3)c(=O)c21`, the inhibition in vivo at 25 mg/kg in the data set on Rattus norvegicus [1] stood at 17.4%. The inhibition in vivo at 50 mg/kg in the data set with Rattus norvegicus [3] came to 7.2%. In addition, the inhibition in vivo at 5 mg/kg in the data set on Rattus norvegicus [4] was determined as 11.1%.

For `O=c1c2c(ncn2Cc2ccccc2)c2cccnc2n1-c1ccccc1`, the inhibition in vivo at 25 mg/kg in the data set with Rattus norvegicus [1] amounted to 68.3%. Besides, the ED40 was found to be 5.3 mg/kg with Rattus norvegicus [5] and 0.37 mg/kg in the data set on Rattus norvegicus [8]. Further, the inhibition in vivo at 50 mg/kg in the data set with Rattus norvegicus [6] is 63%. Besides, the ED50 (in general, the dose that gives a 50% effect, or the effect in half of the subjects) in the data set on Rattus norvegicus [7] amounted to 0.47 mg/kg. For the same compound, the MLD in the data set with Mus musculus was more than 300 mg/kg. Moreover, the inhibition in vivo at 5 mg/kg in the data set on Rattus norvegicus [4] came to 79.7%.

Regarding `O=c1c2c(ncn2CCCN2CCOCC2)c2cccnc2n1-c1ccccc1`, the inhibition in vivo at 25 mg/kg with Rattus norvegicus [1] was 22.4%. Further, the inhibition in vivo at 50 mg/kg in the data set with Rattus norvegicus [6] turned out to be 9.7%. Moreover, the inhibition in vivo at 5 mg/kg in the data set with Rattus norvegicus [4] is -3.5%.

Consider `Cn1cnc2c3cccnc3n(-c3ccccc3)c(=O)c21`, for which, in the data set with Rattus norvegicus [6], the inhibition in vivo at 50 mg/kg is 40%. Also, in the data set on Mus musculus, the MLD was determined as 100 mg/kg. Also, in the data set with Rattus norvegicus [4], the inhibition in vivo at 5 mg/kg amounted to 45%.

Turning to `O=c1c2c(ncn2Cc2ccc(Cl)cc2)c2cccnc2n1-c1ccccc1`, the inhibition in vivo at 25 mg/kg in the data set on Rattus norvegicus [1] is 42.8%. The same compound yielded an MLD with Mus musculus of more than 300 mg/kg. Besides, the ED40 with Rattus norvegicus [8] amounted to 20.3 mg/kg. In the data set on Rattus norvegicus [3], the inhibition in vivo at 50 mg/kg came out at 21.3%. Moreover, the inhibition in vivo at 5 mg/kg with Rattus norvegicus [4] came to 15.1%.

With `CC(C)n1cnc2c3cccnc3n(-c3ccccc3)c(=O)c21`, in the data set on Rattus norvegicus [1], the inhibition in vivo at 25 mg/kg is 62.4%. The MLD with Mus musculus came out at 200 mg/kg. In the data set with Rattus norvegicus [8], this compound yielded an ED40 of 12.7 mg/kg. For the same compound, in the data set with Rattus norvegicus [3], the inhibition in vivo at 50 mg/kg came to 43.1%. Moreover, the inhibition in vivo at 5 mg/kg in the data set with Rattus norvegicus [4] came out at 13.3%.

`O=c1c2ncn(Cc3ccccc3)c2c2cccnc2n1-c1ccccc1`: in the data set with Rattus norvegicus [1], the inhibition in vivo at 25 mg/kg was 4.7%. Further, the MLD with Mus musculus was more than 300 mg/kg. In addition, the inhibition in vivo at 5 mg/kg with Rattus norvegicus [4] is 1.5%.

Turning to `CC(c1ccccc1)n1cnc2c3cccnc3n(-c3ccccc3)c(=O)c21` (configuration not stated), the inhibition in vivo at 25 mg/kg with Rattus norvegicus [1] turned out to be 1.6%. In the data set on Mus musculus, this compound displayed an MLD of more than 300 mg/kg. In addition, in the data set with Rattus norvegicus [3], the inhibition in vivo at 50 mg/kg was determined as 3.5%. Besides, the inhibition in vivo at 5 mg/kg in the data set with Rattus norvegicus [4] came out at 14.9%.

Consider `CC(C)Cn1cnc2c3cccnc3n(-c3ccccc3)c(=O)c21`, for which, in the data set on Rattus norvegicus [1], the inhibition in vivo at 25 mg/kg worked out at 69.7%. The ED40 turned out to be 9.1 mg/kg in the data set with Rattus norvegicus [5] and 0.19 mg/kg in the data set with Rattus norvegicus [8]. In addition, in the data set on Rattus norvegicus [6], the inhibition in vivo at 50 mg/kg came out at 57.4%. Also, the 50% effect level in the data set with Rattus norvegicus [7] (ED50) was put at a dose of 0.97 mg/kg. This compound also returned an MLD with Mus musculus of 300 mg/kg. Moreover, the inhibition in vivo at 5 mg/kg in the data set with Rattus norvegicus [4] amounted to 61.8%.

Turning to `O=c1c2c(ncn2CCCO)c2cccnc2n1-c1ccccc1`, in the data set with Rattus norvegicus [1], the inhibition in vivo at 25 mg/kg was 58.1%. For the same compound, the ED40 turned out to be 33.5 mg/kg in the data set with Rattus norvegicus [5] and 4.8 mg/kg with Rattus norvegicus [8]. Further, in the data set with Rattus norvegicus [6], the inhibition in vivo at 50 mg/kg was 42.6%. Further, the 50% effect level with Rattus norvegicus [7] (ED50) was put at a dose of 3.7 mg/kg. The compound further had an MLD in the data set with Mus musculus of more than 300 mg/kg. For the same compound, the inhibition in vivo at 5 mg/kg with Rattus norvegicus [4] was 41.3%.

Turning to `O=C(O)Cn1cnc2c3cccnc3n(-c3ccccc3)c(=O)c21`, the inhibition in vivo at 25 mg/kg in the data set with Rattus norvegicus [1] was found to be 5.1%. For the same compound, the inhibition in vivo at 50 mg/kg in the data set on Rattus norvegicus [3] was found to be 10.8%. The inhibition in vivo at 5 mg/kg in the data set on Rattus norvegicus [4] was 3.3%.

Regarding `CCCCCCn1cnc2c3cccnc3n(-c3ccccc3)c(=O)c21`, the inhibition in vivo at 25 mg/kg in the data set with Rattus norvegicus [1] worked out at 33.5%. For the same compound, in the data set on Rattus norvegicus [6], the inhibition in vivo at 50 mg/kg amounted to 35.2%. The compound also registered a 50% effective dose (ED50) in the data set on Rattus norvegicus [7] of 4.9 mg/kg. Moreover, in the data set on Mus musculus, the MLD is more than 300 mg/kg. Further, the inhibition in vivo at 5 mg/kg with Rattus norvegicus [4] amounted to 51.1%.

In the data set on Mus musculus, `CC(C)n1cnc2c(=O)n(-c3ccccc3)c3ncccc3c21` gave an MLD of more than 300 mg/kg. Moreover, the inhibition in vivo at 5 mg/kg in the data set on Rattus norvegicus [4] is 32%.

Turning to `C=CCn1cnc2c3cccnc3n(-c3ccccc3)c(=O)c21`, the inhibition in vivo at 25 mg/kg with Rattus norvegicus [1] is 67.3%. The ED40 stood at 21.9 mg/kg with Rattus norvegicus [5] and 2.7 mg/kg with Rattus norvegicus [8]. The inhibition in vivo at 50 mg/kg with Rattus norvegicus [6] was 67.8%. The compound further came in with an MLD with Mus musculus of more than 300 mg/kg. In the data set on Rattus norvegicus [4], the inhibition in vivo at 5 mg/kg is 22.7%.

For `Oc1c2ncnc-2c2cccnc2n1-c1ccccc1`, the MLD in the data set with Mus musculus is more than 300 mg/kg. Moreover, the inhibition in vivo at 5 mg/kg with Rattus norvegicus [4] was determined as 15.4%.
